Measured values: ChEMBL document CHEMBL1157079, “Labdane diterpenes from the aerial parts of Curcuma comosa enhance fetal hemoglobin production in an erythroid cell line” (J Nat Prod, 2010)
The source made the active and inactive calls. The calls are words filed in the database; no cut-off is given here.

Assays:
K562 [1] = assay: Induction of fetal heamoglobin level in human K562 cells assessed as increase in enhanced GFP expression under the control of gamma-globin promoter at 5 uM after 5 days by flow cytometry; assay type: functional
Summary of the method: (§1)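 Stable reporter line K562::∆Gγ-Aγ EGFP, carrying the EGFP gene under a γ-globin promoter within the intact human β-globin locus. Compounds tested at 5-100 µM. Read-out is EGFP expression as fold change relative to untreated, with % cell viability measured alongside. Hemin 50 µM and cisplatin 10 µM serve as reference inducers, with a DMSO vehicle control. Values are mean ± SD of three independent experiments.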

[2] = Cytotoxicity against human K562 cells assessed as cell viability at 5 uM; assay type: cell-based; conditions: read-out: Activity; summary of the method: as §1
K562 [3] = assay: Induction of fetal heamoglobin level in human K562 cells assessed as increase in enhanced-GFP expression under the control of gamma-globin promoter at 5 to 100 uM after 5 days by flow cytometry; assay type: functional, cell-based; summary of the method: as §1
K562 [4] = assay: Induction of fetal heamoglobin level in human K562 cells assessed as increase in enhanced-GFP expression under the control of gamma-globin promoter at 30 uM after 5 days by flow cytometry; assay type: functional; summary of the method: as §1
[5] = Cytotoxicity against human K562 cells assessed as cell viability at 30 uM; assay type: cell-based; conditions: read-out: Activity; summary of the method: as §1
K562 [6] = assay: Induction of fetal heamoglobin level in human K562 cells assessed as increase in enhanced GFP expression under the control of gamma-globin promoter after 5 days by flow cytometry; assay type: functional, cell-based; summary of the method: as §1
K562 [7] = assay: Induction of fetal heamoglobin level in human K562 cells assessed as increase in enhanced-GFP expression under the control of gamma-globin promoter at 20 uM after 5 days by flow cytometry; assay type: functional; summary of the method: as §1
[8] = Cytotoxicity against human K562 cells assessed as cell viability at 20 uM; assay type: cell-based; conditions: read-out: Activity; summary of the method: as §1

Structure (SMILES)	fold change (FC) (K562 [1])	viability at 5 µM [2]	Activity (K562 [3])	fold change (FC) (K562 [4])	viability at 30 µM [5]	Activity (K562 [6])	fold change (FC) (K562 [7])	viability at 20 µM [8]
C=C1CC[C@H]2C(C)(C)CCC[C@]2(C)[C@H]1/C=C/c1ccoc1 [CORONARIN E]	0.7	87.2%	inactive					
C=C1CC[C@H]2C(C)(C)C(=O)CC[C@]2(C)[C@H]1/C=C/C1=CCOC1=O [CURCUCOMOSIN A]	1	85.8%	inactive					
C=C1CC[C@H]2C(C)(C)[C@@H](O)CC[C@]2(C)[C@H]1/C=C/C1=CCOC1=O [CURCUCOMOSIN B]	1	87.7%	inactive					
C=C1CC[C@H]2C(C)(C)CCC[C@]2(C)[C@H]1C[C@@H](O)C1=CCOC1=O [CURCUCOMOSIN C]				1.2	75.8%			
C=C1CC[C@H]2C(C)(C)CCC[C@]2(C)[C@H]1C/C=C1/C(=O)OC[C@@H]1O [ISOCORONARIN D]						Dose-dependent effect	1.6	80.7%
C=C1CC[C@H]2C(C)(C)CCC[C@]2(C)[C@H]1/C=C/C1=CCOC1=O [VILLOSIN]	1	88.9%	inactive					
C=C1CC[C@H]2C(C)(C)CCC[C@]2(C)[C@H]1/C=C/C1=C(O)COC1=O [ZERUMIN]	1	87.5%	inactive					
